Only a selection was taken, and hits are over-represented in it overall.
HUVEC prolif 384 = inhibitors of HUVEC proliferation, primary screen, cell-based, 384-well; CellTiter-Glo luminescence, 72 h; hits give low values; AID 648, 2007; actives 1.1% (n = 86,000); viability, % at 10 µM (by protocol);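 active = viability at or below 30%; inactive = viability above 30%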;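 note: 100% = median luminescence of DMSO-only cell control wells on each plate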
H69AR growth 86K = proliferation blockers of H69AR lung cancer cells, primary screen, cell-based, human, 86K library; actives 6% (n = 85,000); AID 598, 2007; H69AR lung tumor viability, ATP luminescence, 72 h; hits give low values; viability, % at 10 µM;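 active = viability at or below 40%; inactive = viability above 40%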;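 note: multidrug resistant small cell line overexpressing MRP-1 efflux transporter; 100% = mean luminescence of untreated control wells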
PTEN del growth = growth suppression of PTEN-null HCT116, primary screen, cell-based, CellTiter-Glo; AID 827, 2007; viability, % at 10 µM; HCT116 PTEN-null viability, 60 h; hits give low values; actives 1.2% (n = 140,000);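 active = viability at or below a set limit, 4 SD under the median of all tested compounds, cut at about 3.7% in these data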;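 note: PTEN knockout HCT116 line with beta catenin targeted HCT116 as companion control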
Lung fibro prol = antiproliferative effect on LL 47 fibroblasts – human, LL 47 cells, CellTiter-Glo luminescence, primary screen; actives 1.1% (n = 85,000); viability, % at 10 µM; LL 47 human lung fibroblast viability, ATP luminescence; hits give low values;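 active = viability at or below 50% in the single dose screen; inactive = viability above 50%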;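 note: compound exposure lasted 72 h before the ATP readout; 100% = median luminescence of untreated cell-only wells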
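Test system: LL 47 human lung fibroblasts / Incubation: 72 h compound exposure at 37 °C after overnight plating / Technique: luminescent ATP detection, CellTiter-Glo / Compound dosing: 0.1% DMSO in all compound wells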
bCat KO growth = primary screen for growth suppressors in beta-catenin knockout HCT116 cells (colon tumor, human); HCT116 beta-catenin knockout viability, CellTiter-Glo, 60 h; hits give low values; viability, % at 10 µM; actives 1.5% (n = 140,000);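 active = viability at or under a set limit, the compound median less 4 SD, cut at about 6% in these data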;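 note: 0% = Hyamine 1622 control at 20 µM and 100% = untreated cell control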
The depositor's hits bear a star; nt = not tested or not shown.

SMILES	HUVEC prolif 384	H69AR growth 86K	PTEN del growth	Lung fibro prol	bCat KO growth
CC1=C(C)C(=O)NC(Nc2nc(C)c3cc(C)cc(C)c3n2)N1 (centres undefined)	24*	24*	nt	14*	nt
CCOC(=O)C1CCN(C(c2cc3ccc(C)cc3[nH]c2=O)c2nnnn2C2CCCCC2)CC1 (centres undefined)	97	94	92	97	92
CCOC(=O)C1=C(C)NC(=O)NC1C1CC=CCC1 (centres undefined)	101	109	94	102	90
c1ccc(CN2CCC(Nc3nc(-c4ccccc4)nc4ccccc34)CC2)cc1	4.0*	2.1*	1.6*	5.4*	1.6*
CCOC(=O)Cn1c2c(c(=N)c3c1CCC3)CCC2	95	96	92	96	94
Cc1cc(C)c2nc(C(F)(F)F)nc(NCCCN3CCOCC3)c2c1	6.4*	8.9*	38	51	23
Cn1ccnc1SCC(=O)c1ccc(Br)cc1	88	29*	73	96	81
CC[N+](CC)(CC#Cc1ccccc1)CC(=O)c1ccc(Cl)cc1	nt	nt	69	nt	70
O=C(c1ccc(S(=O)(=O)N2CCCCC2)cc1)N1CCN(c2ccccc2)CC1	89	97	87	110	96
COCc1nnc(NC(=O)c2ccc(S(=O)(=O)N(C)C3CCCCC3)cc2)o1	60	25*	80	97	72
COc1nnc(-c2ccc(N3CCCCC3)c(NC(=O)C3CCCCC3)c2)c2ccccc12	66	8.7*	12	98	11
O=C(Nc1ccc(Br)cn1)c1ccc2nccnc2c1	65	34*	nt	88	nt
Cc1[nH]n(-c2cccc3ccccc23)c(=O)c1/C=N/NC(=O)c1cccc([N+](=O)[O-])c1	nt	nt	3.6*	nt	4.5*
CSCc1nnc(NC(=O)c2ccc(S(=O)(=O)N(CC(C)C)CC(C)C)cc2)o1	nt	nt	11	nt	9
Cc1cccn2c(=O)c3cc(C(=O)N4CCc5ccccc54)n(C)c3nc12	60	25*	nt	91	nt
CCC1Oc2ccc(C)cc2N(CC(=O)N(Cc2ccc(C)o2)C2CC(C)(C)NC(C)(C)C2)C1=O (centres undefined)	73	32*	12	84	21
CCc1nnc(NC(=O)c2ccc(S(=O)(=O)N3CCCc4ccccc43)cc2)o1	58	20*	14	67	18
CNc1ccc(Br)cc(C(=O)/C=C/c2ccc3c(c2)OCO3)c1=O	nt	nt	12	nt	8
COc1ccccc1OCC(=O)NN1Cc2ccccc2C1=N	nt	nt	92	nt	84
Clc1ccc(OCCn2c(-c3ccco3)nc3ccccc32)cc1	95	88	64	92	59
O=C(CSc1nnc(-c2cccs2)n1Cc1ccco1)Nc1ccc2c(c1)OCO2	94	108	95	102	98
N=c1c(C(=O)NCc2ccccc2)cc2c(=O)n3ccccc3nc2n1Cc1ccco1	78	39*	16	81	11
O=C(OCCN1CCCC1=O)c1cc(F)c(F)c(F)c1F	nt	nt	100	nt	96
Nc1cccc2c1C(=O)N(C(=O)c1cccc(S(=O)(=O)N3CCCC3)c1)C2=O	nt	nt	94	nt	92
Cc1ccc2c(c1)cc(CN(Cc1ccc3c(c1)OCO3)S(=O)(=O)c1ccccc1)c1nnnn12	95	31*	99	56	81
SMILES	HUVEC prolif 384	H69AR growth 86K	PTEN del growth	Lung fibro prol	bCat KO growth
CCN(CC)CCCN1C(=O)C(O)=C(C(=O)c2ccc(C)o2)C1c1ccco1 (centres undefined)	101	92	nt	101	nt
COc1ccccc1Nc1nc(-c2sc(NC(=O)c3ccco3)nc2C)cs1	nt	nt	56	nt	47
CCOC(=O)N1CCN(S(=O)(=O)c2ccc(C(=O)NNc3nc4ccc(Cl)cc4s3)cc2)CC1	nt	nt	3.6*	nt	4.4*
COc1ccc(-c2cc(-c3ccccc3O)[nH]n2)cc1	71	13*	47	77	43
COc1ccc(N/C=C(/C(C)=O)c2ccccc2)cc1	nt	nt	97	nt	88
O=C(Nc1cccnc1)c1ccc(COc2ccccc2Br)o1	24*	44	27	59	26
Cc1nc2c3ccccc3nc(SCC(=O)c3ccc(Cl)cc3)n2n1	nt	nt	62	nt	66
CCOC(CNC(=O)c1ccc2c(c1)nc(C)n2-c1cccc(F)c1)OCC	94	85	98	106	86
O=C(CC(SCCO)c1ccc(F)cc1)c1ccco1 (centres undefined)	nt	nt	2.5*	nt	4.0*
N=C(N)c1ccc(OCCCCCOc2ccc(C(=N)N)cc2)cc1	nt	nt	32	nt	36
O=C(Nc1nc2ccccc2s1)c1ccc(Cl)s1	98	79	83	105	85
C1=C(c2ccc(-c3ccccc3)cc2)Nc2ncnn2C1c1ccco1 (centres undefined)	82	18*	84	102	84
CCOc1ccccc1-n1c(SCC(=O)Nc2ccc(CC)cc2)nc2n[nH]c(C)c2c1=N	nt	nt	3.7*	nt	5.0*
COC(=O)CSc1ccccc1C(=O)OC	90	94	103	92	124
CCOC(=O)c1c(C)[nH]c(C2=NNC(=Nc3cccc(Cl)c3)SC2)c1C	nt	nt	2.1*	nt	2.8*
CCOc1ccc2nc(NC(=O)CN3CCC(n4nnc5cc(F)ccc54)CC3)sc2c1	9.2*	41	12	89	10
CN1CCN(Cc2nc(N)nc(Nc3ccc4c(c3)OCCO4)n2)CC1	88	93	99	93	103
CC(C)(O)C#Cc1ccc(C(=O)N2CCN(C(=O)c3ccco3)CC2)cc1	97	94	103	102	98
FC(F)(F)c1cc(-c2ccco2)nc(-n2cnc3ccccc32)n1	82	25*	73	95	85
COc1cc(/C=C2/C(=O)N=C(N)N2C)cc(OC)c1OC	101	92	111	95	99
N#Cc1cn(Cc2cccc(Cl)c2)c2ccccc12	58	63	80	90	73
CCn1c(SCC(=O)Nc2nc(-c3ccc(C)cc3)cs2)nnc1-c1ccccc1	101	60	51	99	49
Cc1ccc(NC(=O)c2oc3ccc(S(=O)(=O)N4CCOCC4)cc3c2C)cc1C	60	37*	62	83	62
C=CCNc1oc(COc2ccc(C)cc2)nc1C#N	98	92	103	97	101
Cc1ccc2nc(N3CCN(Cc4ccc(F)cc4)C3=O)c(C)cc2c1	102	nt	88	97	98
COc1cc2c(=O)n(Cc3ccco3)c(=O)n(CC(=O)c3ccc(Br)cc3)c2cc1OC	73	17*	9	80	29
Cc1c(CCOC(=O)C2C3CC4CC(C3)CC2C4)sc[n+]1CC(=O)c1ccc(Br)cc1 (centres undefined)	2.6*	0.9*	24	73	12
Cc1ccc(Nc2nc(N)nc(CN3CCN(c4ccccc4F)CC3)n2)cc1	75	90	76	95	79

Compound activity: PubChem BioAssay, SRMLSC
